The target of test [1] is T1, Phosphodiesterase 4 (Homo sapiens) (UniProt P27815+Q08499+Q07343+Q08493). Briefly: Inhibitory activity towards cAMP phosphodiesterase isolated from bovine heart. The format is protein assay. The arrangement: unit not given here. As to conditions: Bos taurus; target entry is the homologue from another species. The method, boiled down:
(§1)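 PDE prepared as previously described. Each 0.5 mL reaction held 25 µmol Tris-HCl (pH 7.5), 5 µmol MgCl2, 10-75 µg enzyme protein, 350 pmol [8-3H]cAMP (850 cpm/pmol), and at least seven inhibitor concentrations (0.5 µM to 5 mM). 5'-AMP formed was measured at three or more time points (3-12 min) to confirm linear rates. I50 was read graphically from % inhibition versus log inhibitor concentration.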

In test [2] the target is T1, Phosphodiesterase 4 (Homo sapiens). As to the kind of experiment: Inhibitory activity towards cAMP phosphodiesterase isolated from rabbit lung. The format is protein assay. Set-up: unit not given here. As to conditions: Oryctolagus cuniculus; target entry is the homologue from another species. Put shortly: as §1
For test [3], the species on record is Bos taurus. As to the kind of experiment: (§2) Inhibition of bovine brain cAMP Phosphodiesterase. The arrangement: unit not given here. Put shortly:
as §1

Test [4] deals with T1, Phosphodiesterase 4 (Homo sapiens). Briefly: Inhibitory activity towards cAMP Phosphodiesterase isolated from rabbit heart. Type of test: protein assay. The arrangement: reference not given here. As to conditions: Oryctolagus cuniculus; target entry is the homologue from another species.
The target is the same in test [5]. The description is as §2. As to conditions: Bos taurus; target entry is the homologue from another species. The method, boiled down: as §1
The species named for test [6] is Bos taurus.
The species entered for test [7] is Bos taurus. The source holds these as a separate data set.
Test [8] is described as follows: Inhibition of rabbit lung cAMP Phosphodiesterase. Set-up: species or system Oryctolagus cuniculus. To be noted: read-out: I50. Put shortly: (§3)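 Enzymes prepared as previously described (beef heart, 14 units/mg; rabbit lung, 70 units/mg). The 0.5 mL reaction held 25 µmol Tris-HCl pH 7.5, 5 µmol MgCl2, 10-75 µg enzyme protein, 350 pmol [8-3H]cAMP (850 cpm/pmol), and at least seven inhibitor concentrations (0.5 µM to 5 mM). 5'-AMP was measured at three or more time points (3-12 min) to confirm linear rates. I50 was read graphically from % inhibition vs log concentration.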

Test [9] can be described thus: Inhibition of bovine heart cAMP Phosphodiesterase. Set-up: species or system Bos taurus. The method, boiled down: as §3

These results are taken from ChEMBL document CHEMBL1122020, “Synthesis and enzymic activity of various substituted pyrazolo[1,5-a]-1,3,5-triazines as adenosine cyclic 3',5'-phosphate phosphodiesterase inhibitors” (J Med Chem, 1982).

With `CCc1nc(CC)n2nc(-c3ccc(OC)cc3)cc2n1`, the Activity was 8 in [1] and 14 in test [2].
In the case of `Cc1nc(C)n2ncc(-c3ccccc3)c2n1`, the figures for the Activity (in the test filed under Bos taurus [3]; in [1]; in [2]) were 40, 3 and 25, respectively.
As to `CCCOc1nc(SC)nc2c(Br)cnn12`, the results for the Activity in [2] and in test [4] were 2.7 and 0.7, respectively.
Turning to `CCSc1nc(SC)nc2c(Br)cnn12`, the Activity in test [2] was determined as 13; in test [4], 2.6.
For `CCNc1nc(SC)nc2c(Br)cnn12`, the Activity in test [5] was determined as 17; in [2] it was 40; in [4], 8.
`CCc1nc(C)nc2cc(-c3ccccc3)nn12`: the figures for the Activity in test [1] and in test [2] were 4 and 21, respectively.
In the case of `CCc1nc(C)nc2c(-c3ccccc3)cnn12`, the results for the Activity (in the test filed under Bos taurus [3]; in [1]; in test [2]) were 39, 10 and 27, respectively.
`Cc1cccc(-c2cnn3c(C)nc(C)nc23)c1`: the Activity amounted to 2 in test [1] and 14 in test [2].
With `c1ccc(-c2cc3ncnc(N4CCCCC4)n3n2)cc1`, the Activity worked out at 11 in test [1] and 29 in test [2].
As to `CCc1nc(C)nc2c(Br)cnn12`, the Activity in test [1] was determined as 1; in test [2], 2.5.
For the molecule `Cc1nc(C)n2nc(-c3ccccc3)cc2n1`, the Activity is 19 in the test listed under Bos taurus [3], 3.5 in test [1] and 22 in test [2].
On to `CSc1ncnc2cc(-c3ccccc3)nn12`, for which the Activity in test [2] amounted to 11; in [4], 7.3.
With `CCc1nc(C)n2nccc2n1`, the figures for the Activity in [1] and in test [2] were 0.5 and 2.4, respectively.
As to `CSc1nc(SC)n2ncc(Br)c2n1`, the results for the Activity in test [2] and in [4] were 5 and 1.5, respectively.
Regarding `CCCc1nc(C)nc2cc(-c3ccccc3)nn12`, the Activity in [1] worked out at 11; in test [2] it was 10.
The corresponding values for `Cc1cccc(-c2cnn3cnc(C)nc23)c1` are 0.4 and 1.5.
Take `COc1nc(SC)nc2ccnn12`: the Activity in test [2] is 0.6; in test [4] it was 0.5.
On to `CCCCNc1nc(SC)nc2c(Br)cnn12`, for which the Activity in [5] came to 18; in test [2], 160; in test [4] it was 12.5.
As to `CCc1nc(C)nc2c(Br)c(-c3ccccc3)nn12`, the results for the Activity in [1] and in [2] were 7 and 14, respectively.
The corresponding values for `CCc1nc(C)n2nc(-c3ccccc3)cc2n1` are 2.7 and 12.
`CCN(CC)c1nc(SC)nc2c(Br)cnn12`: the Activity in test [2] came out at 26; in test [4], 6.2.
Take `CCOC(=O)c1cnn2c(CC)nc(C)nc12`: the Activity in test [1] came to 1.2; in [2], 0.7.
Take `Cc1nc(C)n2nccc2n1`: the Activity in test [1] amounted to 0.9; in test [2], 1.
`CCc1nc(C)nc2c(-c3cccc(C)c3)cnn12` had an Activity in test [1] of 5.
For `Cc1ncn2nc(-c3ccccc3)cc2n1`, the Activity was 49 in the test listed under Bos taurus [3], 3 in test [1] and 25 in test [2].
For `CCCNc1nc(SC)nc2c(Br)cnn12`, the results for the Activity in test [2] and in test [4] were 67 and 6.9, respectively.
As to `CCc1nc(C)nc2cc(-c3ccc(OC)cc3)nn12`, the Activity in test [1] is 3; in test [2], 16.
The corresponding values for `CCCCNc1nc(C)nc2cc(-c3ccccc3)nn12` are 1.7 and 11.
Turning to `CSc1nc(C)n2nccc2n1`, the Activity in test [2] is 1.6; in test [4], 0.
Taken in the same sequence, the figures for `CCCNc1nc(SC)nc2ccnn12` were 12 and 5.8.
On to `CCCCNc1ncnc2cc(-c3ccccc3)nn12`, for which the values for the Activity in [1] and in test [2] were 2.5 and 13.5, respectively.
The corresponding values for `CCc1nc(C)nc2ccnn12` are 0.7 and 1.1.
Taken in the same sequence, the figures for `CCc1nc(C)nc2c(Cl)cnn12` were 0.8 and 1.8.
On to `CCc1nc(C)nc2c(C#N)cnn12`, for which the figures for the Activity in [1] and in test [2] were 1.7 and 1.2, respectively.
`COc1nc(SC)nc2c(Br)cnn12`: the Activity in [2] worked out at 9; in test [4] it was 3.2.
For orientation: Km means the concentration of substrate that gives half-maximal velocity. On to `Nc1ncnc2c1ncn2[C@@H]1O[C@@H]2COP(=O)(O)O[C@H]2[C@H]1O`, for which the figures for the Km in the test filed under Bos taurus [6], in the test filed under Bos taurus [7] and in the test listed under Oryctolagus cuniculus were 0.63 µM, 1.3 µM and 0.56 µM, respectively.
As for `CCSc1nc(SC)nc2ccnn12`, the figures for the Activity in test [2] and in test [4] were 8 and 3.2, respectively.
As for `CCc1nc(CC)n2nc(-c3ccccc3)c(Br)c2n1`, the Activity in [1] was found to be 2; in test [2] it was 9.
The corresponding values for `CCN(CC)c1ncnc2c(Br)c(-c3ccccc3)nn12` are 40 and 185.
Turning to `Cc1ncn2nc(-c3ccccc3)c(Br)c2n1`, the figures for the Activity in test [1] and in [2] were 0.9 and 1.8, respectively.
With `CCCNc1ncnc2cc(-c3ccccc3)nn12`, the values for the Activity in test [1] and in [2] were 3.8 and 26, respectively.
Regarding `CCc1nc(CC)n2nc(-c3ccccc3)cc2n1`, the Activity in the test filed under Bos taurus [3] was determined as 12; in test [1], 7; in [2], 20.
By Ki is commonly meant the dissociation constant of the complex between target and ligand, obtained from inhibition or displacement. Consider `Cn1c(=O)c2nc[nH]c2n(C)c1=O` [THEOPHYLLINE], for which the values for the IC50 in test [8] and in test [9] (read-out: I50) were 210 µM and 90 µM, respectively. This molecule also showed a Ki in [9] of 77 µM.
`CSc1nc(S)n2ncc(Br)c2n1`: the Activity came out at 1 in [2] and 0.68 in test [4].
For `CCCc1nc(C)nc2c(Br)c(-c3ccccc3)nn12`, the Activity in [1] amounted to 2; in [2], 8.
With `CSc1nc(OC(C)C)n2ncc(Br)c2n1`, the values for the Activity in test [2] and in test [4] were 1.5 and 4, respectively.
Take `CCc1nc(CC)n2nc(-c3ccccc3C)cc2n1`: the Activity stood at 42 in the test listed under Bos taurus [3], 16 in test [1] and 15 in test [2].
As to `CCc1ncn2nc(-c3ccccc3)cc2n1`, the Activity in the test listed under Bos taurus [3] came out at 97; in [1], 0.5; in test [2] it was 14.
The corresponding values for `Cc1nc(O)n2nc(-c3ccccc3)cc2n1` are 4.7, 0.5 and 1.9.
As to `Cc1nc(-c2ccccc2)n2nc(-c3ccccc3)cc2n1`, the Activity in [2] was 10.
`CCN(CC)c1ncnc2cc(-c3ccccc3)nn12`: the Activity in the test filed under Bos taurus [3] is 146; in [1], 57; in test [2], 143.
On to `Cc1nc(C)n2nc(-c3ccccc3)c(Br)c2n1`, for which the Activity was 3 in test [1] and 40 in test [2].
For the molecule `CCN(CC)c1nc(SC)nc2ccnn12`, the Activity stood at 12 in test [5], 19 in [2] and 12.2 in [4].
